High-throughput results deposited in PubChem by several laboratories.
In the library only some 8.2% were active in any assay of this set; here they are far more common.
SF-1 act: SF-1 (human) activation. 1.9% of 65,000 active. AID 522. Q13285. CHO-K1 Gal4-SF-1 LBD luciferase reporter; % increase over DMSO SF-1-specific signal. activation, % at 10 µM;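 active means activation above the mean activation of all tested compounds plus 3 SD, cut at about 50% in these data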
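Assay system: CHO-K1 cells co-transfected with Gal4 DBD–human SF-1 LBD, 5xGal4 luciferase reporter / Input: 4,000 cells per well / Incubation: 20 h compound exposure at 37 °C after 1 h cell settling / Detection: SteadyLite luciferase luminescence / Control set: DMSO negative control and −SF1 background wells / Replication: one test per compound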
HePTP inh: inhibitors of human HePTP phosphatase; recombinant HePTP phosphatase activity, OD absorbance; P35236; inhibition, % at 20 µM; 0.64% of 110,000 active; in the data active means inhibition above about 50%
Target sequence (P35236 whole entry, looked up): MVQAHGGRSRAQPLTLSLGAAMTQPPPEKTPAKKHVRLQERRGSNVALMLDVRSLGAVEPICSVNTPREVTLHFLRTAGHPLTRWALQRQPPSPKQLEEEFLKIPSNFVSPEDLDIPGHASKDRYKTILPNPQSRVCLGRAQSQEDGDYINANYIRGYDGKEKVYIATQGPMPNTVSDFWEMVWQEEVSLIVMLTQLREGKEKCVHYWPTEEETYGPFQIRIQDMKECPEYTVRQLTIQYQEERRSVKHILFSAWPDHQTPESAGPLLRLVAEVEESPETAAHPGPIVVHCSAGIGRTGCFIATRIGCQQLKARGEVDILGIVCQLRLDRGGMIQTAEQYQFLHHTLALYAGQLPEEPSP
D1 allo mod: allosterically modulates the human D1 dopamine receptor. P21728. HEK293 D1, CRE-luciferase, dopamine EC30 potentiation; actives deviate in either direction. B-score at 10 µM. 5.9% of 58,000 active. AID 641;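 active means luminescence count or its row- and column-corrected plate score outside the 99.7% band of the plate's sample wells, on either side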
M1 antagonist: M1 muscarinic receptor (rat) antagonism; CHO-M1 cells, Fluo-4 calcium, ACh EC80 antagonist mode; hits give low values; B-score at 10 µM; 3.4% of 64,000 active; AID 628;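 active means calcium fluorescence response, raw or row-and-column corrected B-score, differing from the plate sample mean either way at a set confidence level, mostly lower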
RORA act: activates the human nuclear receptor RORA | activation, % at 10 µM | 1.5% of 65,000 active | CHO-K1 Gal4-RORA LBD luciferase reporter, luminescence; percent increase over mock-subtracted basal signal;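 active means activation above the mean of all tested compounds plus 3 SD, cut at about 49% in these data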
M1 agonist: activates the M1 muscarinic receptor; CHO-M1 cells, Fluo-4 calcium fluorescence, agonist mode; hits give high values; B-score at 10 µM; 3% of 64,000 active; AID 626;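 active means fluorescence rise, raw or as B-score row- and column-corrected plate score, outside the 99.7% band of its plate's samples, either direction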
D1 PAM confirm: confirmation of human D1 dopamine receptor allosteric modulators. shares compounds with D1 allo mod. 88% of 2,200 active. luminescence at 10 µM. AID 642. HEK293 D1 CRE-luciferase, dopamine EC30 potentiation; hits give high values;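 active means luminescence in either of two replicates above the same-plate mean plus 3 SD of the low-dose dopamine control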
D1 ag no DA: D1 (human) signaling in absence of dopamine; shares compounds with D1 allo mod; HEK293 D1 CRE-luciferase, luminescence, no dopamine; hits give high values; luminescence at 10 µM; 0.8% of 1,900 active; AID 646; in the data active means luminescence above about 3900
Isoprot counter: isoproterenol response counter-screen activity for D1 modulators; shares compounds with D1 allo mod; HEK293 D1 CRE-luciferase, isoproterenol EC30 counter-screen; calls only at 10 µM; 63% of 2,200 active; AID 647;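 active means luminescence in either replicate above plate mean of wells with a partly effective reference agonist dose plus 3 SD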;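 further: isoproterenol raises cAMP through native beta-adrenoceptor Gs so signal bypasses D1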
A number is an active result; i = inactive; nt = no result given; + = active, no number.

SMILES	SF-1 act	HePTP inh	D1 allo mod	M1 antagonist	RORA act	M1 agonist	D1 PAM confirm	D1 ag no DA	Isoprot counter
CCOC(=O)C1=C(C)NC2=C(C(=O)CCC2)C1c1ccc(N(CC)CC)cc1 (stereo not drawn)	nt	i	nt	nt	nt	nt	nt	nt	nt
Cc1c(C#N)c2ccccc2n1CC(=O)NCC1CCCO1 (stereo not drawn)	i	i	3.8	i	i	i	i	i	i
CC(C)Cc1nc(N2CCN(C(=O)C(C)C)CC2)c(C#N)c2c1CCC2	i	i	4.51	i	i	i	7400	i	i
COc1ccc(-c2csc(Cc3nnc4n3CCCCC4)n2)cc1OC	i	i	19.5	i	i	i	24836	i	+
CCc1noc2c1/C(=N\O)CC(c1ccccc1)C2 (stereo not drawn)	i	i	17	i	i	i	25792	i	+
CCOC(=O)c1sc(N)c(C(=O)OCC)c1COC(=O)C1CC(=O)N(Cc2ccco2)C1 (stereo not drawn)	i	i	6.1	i	i	i	8580	nt	+
Cc1ccc(-n2ncc3c(=O)[nH]c(SC(C)C)nc32)cc1	i	i	17	i	i	i	12920	i	+
Cc1ccc(C(=O)NC2CC(C)(C)NC(C)(C)C2)cc1C	i	i	i	i	i	i	nt	nt	nt
COc1ccc(CCn2c(C)cc3c(c2=O)C(c2ccc4c(c2)OCO4)C(C#N)=C(N)O3)cc1OC (stereo not drawn)	i	i	11	i	i	i	14224	i	+
Cc1ccc(OCC(=O)Nc2ccc(N(C)C)cc2)cc1	i	i	i	i	i	i	nt	nt	nt
CCCC1=C(C(=O)OCC)C(c2ccc(CC)cc2)NC(=O)N1 (stereo not drawn)	nt	i	nt	nt	nt	nt	nt	nt	nt
COCCSc1nnc(NC(=O)C2CCCO2)s1 (stereo not drawn)	i	i	i	i	i	i	nt	nt	nt
CCOc1cc2[nH]c(=O)n(CCCN3CCCC3=O)c(=O)c2cc1OCC	i	i	2.7	i	i	i	6760	nt	i
CCn1cc(C(=O)Nc2ccc(NC(=O)c3ccco3)cc2)c(=O)c2ccc(C)nc21	i	nt	i	i	i	i	nt	nt	nt
CCOC(=O)CCn1c2nc(C)cc(C)c2c(=O)n1-c1ccccc1	i	i	2.2	i	i	i	i	i	i
COc1cc(NC(=O)c2cnn3c(C(F)(F)F)cc(-c4cccs4)nc23)c(OC)cc1Cl	nt	i	nt	nt	nt	nt	nt	nt	nt
CC(=O)c1c(C)nn(C(=O)c2cccs2)c1C	i	i	i	i	i	i	nt	nt	nt
C=CCn1c(NCCO)nc2sc3c(c2c1=O)CCC3	i	i	11	i	i	i	i	i	i
O=C(CSc1nnc(COc2ccc(F)cc2)o1)N1c2ccccc2CCc2ccccc21	i	i	4.01	i	i	i	13460	i	i
COc1ccc(-n2c(SCC#N)nnc2-c2ccc(NS(=O)(=O)c3ccc(C)cc3)cc2)cc1	i	i	9.93	i	i	i	21068	i	+
c1ccc(C2=Nn3c(nnc3-c3cccnc3)SC2)cc1	i	i	4.9	i	i	i	11260	i	i
Cc1ccc(-n2c(=O)[nH]c3c(C(N)=O)nc(CC(C)C)nc32)cc1	i	i	7.8	i	i	i	20900	i	+
CCOC(=O)c1ccccc1NC(=O)c1cn(CC)c2nc(C)ccc2c1=O	i	i	5	i	i	i	i	i	i
CCOC(=O)Cc1nnc(NC(=O)c2ccccc2OCC)s1	nt	i	2.7	i	nt	i	8096	i	+
CCOC(=O)C1CCN(C(=O)c2sc3nc(-c4ccc(F)cc4)cn3c2C)CC1	i	i	nt	i	i	i	nt	nt	nt
SMILES	SF-1 act	HePTP inh	D1 allo mod	M1 antagonist	RORA act	M1 agonist	D1 PAM confirm	D1 ag no DA	Isoprot counter
CN(C)CCOC(=O)CCc1cc(C(C)(C)C)c(O)c(C(C)(C)C)c1	nt	i	nt	nt	nt	nt	nt	nt	nt
O=C(Nc1sc2c(c1C(=O)NCc1cccnc1)CCCC2)c1ccco1	i	i	12	i	i	i	17940	i	+
Cc1ccc(/C=N/NC(=O)Cc2nnc(N)s2)cc1	nt	i	nt	nt	nt	nt	nt	nt	nt
COc1ccc(NCc2cccnc2)cc1	nt	i	nt	nt	nt	nt	nt	nt	nt
CCOc1ccc(-c2nc(N)nc(C)c2-c2ccc(OC)c(OC)c2)c(O)c1	i	i	i	i	i	i	nt	nt	nt
Cc1c(O)ccc(C(=O)CN2C(=O)c3ccccc3C2=O)c1O	i	i	nt	nt	i	nt	nt	nt	nt
COc1cccc(-c2nc3ncc(Br)cc3[nH]2)c1OC	nt	i	nt	nt	nt	nt	nt	nt	nt
NS(=O)(=O)c1ccc(CCNC(=O)C2CCCCN2S(=O)(=O)c2ccccc2)cc1 (stereo not drawn)	i	i	3.5	i	i	i	i	i	i
CCc1ccc(NC(=O)CCn2c(=O)oc3ccccc32)cc1	i	i	i	i	i	i	nt	nt	nt
CC1(C)N([O-])C(c2ccccc2)=C[N+](=O)C1(C)C	i	i	i	i	i	i	nt	nt	nt
COCCCn1c(-c2ccco2)nc2ccccc2c1=O	i	i	i	i	i	i	nt	nt	nt
CC(C)Cn1c(-c2cccs2)nc2nc3ccccc3nc21	i	i	4.7	i	i	i	10104	i	i
Cc1onc(-c2ccccc2)c1C(=O)Nc1ccc2c(c1)OCO2	i	i	4.99	i	i	i	11760	i	i
COc1cccc(CN2CCN(C(=O)C(c3ccccc3)c3ccccc3)CC2)c1OC	nt	i	nt	nt	nt	nt	nt	nt	nt
Cc1ccc(-c2csc3nnc(SCc4csc(C)n4)n23)cc1	i	i	9.3	i	i	i	22688	i	+
Cc1noc(C)c1CSc1nc2[nH]ncc2c(=O)n1-c1ccccc1	i	nt	11	i	i	i	14168	i	+
Oc1ccc2ccccc2c1CN1CCN(c2cccc(C(F)(F)F)c2)CC1	nt	i	nt	nt	nt	nt	nt	nt	nt
CC1=CC(C)(C)N=C(NC#N)N1	i	i	3.8	nt	i	nt	9044	i	i
COc1ccc(-n2c(SCc3nnc(-c4ccccc4)o3)nnc2-c2ccccc2)cc1	i	i	nt	i	i	i	nt	nt	nt
CC(C)Nc1nc(-c2ccccc2)nc(-n2ccnc2)n1	i	i	11	i	i	i	23348	i	+
O=C(c1nn2c(C(F)(F)F)cc(-c3cccs3)nc2c1Cl)N1CCOCC1	nt	i	nt	nt	nt	nt	nt	nt	nt
CN(C)c1ccc(C=Nn2cnnc2)cc1	nt	i	nt	nt	nt	nt	nt	nt	nt
